According to PMC2292216 (The Journal of Experimental Medicine, 2008):

Tests used:
[1] = molecular target: T1, BLT2 (Homo sapiens, UniProt Q9NPC1); settings: cited from earlier work
T1 sequence (Q9NPC1 1-358): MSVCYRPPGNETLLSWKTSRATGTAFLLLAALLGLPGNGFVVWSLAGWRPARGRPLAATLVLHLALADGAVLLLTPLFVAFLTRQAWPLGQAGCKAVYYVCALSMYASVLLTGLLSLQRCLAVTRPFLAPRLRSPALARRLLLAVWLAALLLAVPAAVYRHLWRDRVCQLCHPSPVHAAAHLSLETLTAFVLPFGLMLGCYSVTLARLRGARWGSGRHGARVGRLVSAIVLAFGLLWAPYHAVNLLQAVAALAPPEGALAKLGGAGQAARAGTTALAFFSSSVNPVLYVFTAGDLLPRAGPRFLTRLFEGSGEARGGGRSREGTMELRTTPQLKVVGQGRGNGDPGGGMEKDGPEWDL

[2] = test system: mouse BMMCs; assay: Chemotaxis; type: cell-based
Summary of the method: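 BMMCs from WT, BLT1-KO and BLT2-KO mice (knockouts backcrossed to BALB/c for 10 generations) grown in RPMI 1640 with 10% fetal calf serum, 0.1 mM nonessential amino acids and 50% WEHI-3 cell-conditioned medium; maturation checked by flow cytometry. Migration toward test compound measured; stem cell factor (via c-kit) as positive control.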

[3] = molecular target: T1, BLT2; assay: [3H]LTB4 displacement assay, membrane preparations of CHO-BLT2 cells; type: binding
[4] = molecular target: T2, human BLT1 (Homo sapiens, UniProt Q15722); assay: Intracellular calcium mobilization in CHO-BLT1 cells; type: cell-based; settings: concentrations as high as 3.3 μM
[5] = molecular target: T1, BLT2; assay: IP accumulation assay in COS-7 cells coexpressing BLT2 and G14; type: cell-based
[6] = molecular target: T3, mouse BLT2 (Mus musculus, UniProt Q9JJL9); assay: IP accumulation assay in cells cotransfected with mouse BLT2 and G14; type: cell-based
T3 sequence (Q9JJL9 1-360): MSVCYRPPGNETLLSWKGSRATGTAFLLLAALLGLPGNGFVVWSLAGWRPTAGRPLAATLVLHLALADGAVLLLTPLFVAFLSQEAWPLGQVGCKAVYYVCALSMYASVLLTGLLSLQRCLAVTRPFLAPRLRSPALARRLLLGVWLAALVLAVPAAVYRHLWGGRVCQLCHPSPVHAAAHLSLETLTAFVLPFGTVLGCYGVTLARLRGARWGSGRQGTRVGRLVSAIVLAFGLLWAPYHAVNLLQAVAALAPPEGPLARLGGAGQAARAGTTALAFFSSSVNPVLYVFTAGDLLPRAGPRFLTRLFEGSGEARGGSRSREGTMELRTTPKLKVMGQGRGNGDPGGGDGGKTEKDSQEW

[7] = molecular target: T1, BLT2; assay: cAMP assay; type: cell-based
[8] = molecular target: T2, human BLT1; assay: cAMP assay; type: cell-based; settings: CHO-BLT1 cells, 50 μM forskolin
[9] = molecular target: T1, BLT2; assay: Boyden chamber chemotaxis assay of CHO-BLT2 cells; type: cell-based; settings: for concentration required for maximal chemotaxis: Boyden chamber
[10] = molecular target: T2, human BLT1; assay: Boyden chamber chemotaxis assay of CHO-BLT1 cells; type: cell-based
[11] = molecular target: T1, BLT2; assay: Cytosensor microphysiometer assay in CHO-BLT2 cells; type: cell-based
Summary of the method: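 CHO cells stably expressing BLT2, with BLT1 and mock transfectants alongside. Proton flux recorded by cytosensor microphysiometer on exposure to lipid extracts from rat, mouse or platelet sources, or to 1-min RP-HPLC fractions (MeOH/H2O/AcOH 70:30:0.01). ATP served as control for endogenous purinergic receptors.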

[12] = test system: platelets; assay: Platelet aggregation; type: cell-based; settings: unpublished data

T2 sequence (Q15722 whole entry): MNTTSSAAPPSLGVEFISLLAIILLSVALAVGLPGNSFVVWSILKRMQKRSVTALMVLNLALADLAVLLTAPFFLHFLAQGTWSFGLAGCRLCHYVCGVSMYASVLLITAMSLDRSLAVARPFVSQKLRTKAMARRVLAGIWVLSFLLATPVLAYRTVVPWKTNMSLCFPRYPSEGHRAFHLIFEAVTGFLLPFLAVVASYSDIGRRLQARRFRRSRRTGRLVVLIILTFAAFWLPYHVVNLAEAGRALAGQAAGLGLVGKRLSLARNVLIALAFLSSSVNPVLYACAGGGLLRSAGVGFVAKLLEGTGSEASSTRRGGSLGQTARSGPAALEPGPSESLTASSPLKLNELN

Row | Molecule | agonist activity at BLT2 [1] | migration of BMMCs ([2]; BMMCs from BLT1-KO mice) | migration of BMMCs ([2]; BMMCs from BLT2-KO mice) | migration of BMMCs ([2]; BMMCs from WT mice) | concentration required for maximal chemotaxis [9] | other results
1 | CCCCC[C@H](O)/C=C/C=C\C/C=C\C/C=C\CCCC(=O)O [15-HETE] | weak agonists |  |  |  |  | 
2 | SCF: stem cell factor, positive control inducing chemotaxis through the c-kit receptor |  | induced robust chemotaxis | induced robust chemotaxis | induced robust chemotaxis |  | 
3 | CCCCC[C@H](O)/C=C/C=C/C/C=C\CCCC(=O)O [12-HHT, 12(S)-hydroxyheptadeca-5Z, 8E, 10E–trienoic acid] |  | migrated in response to 12-HHT |  | migrated in response to 12-HHT | 30 nM | IC50 [3]: 2.8 nM; calcium mobilization [4]: failed to induce calcium mobilization; EC50 [5]: 5.4 nM; activation of mouse BLT2 by IP accumulation [6]: activated mouse BLT2; IC50 [7]: 1 nM; adenylyl cyclase inhibition [8]: had no effect; chemotaxis [10]: failed to induce chemotaxis; activation of BLT2 in the cytosensor assay [11]: able to activate BLT2; agonistic activity in platelet aggregation [12]: did not display agonistic activity
4 | pertussis toxin |  |  |  |  |  | effect of pretreatment on 12-HHT-dependent adenylyl cyclase inhibition ([7]; CHO-BLT2 cells, pretreatment): completely blocked; effect of pretreatment on 12-HHT-induced chemotaxis ([9]; pretreatment): completely abolished
5 | CCCCC/C=C\C[C@H](O)/C=C/C=C\C/C=C\CCCC(=O)O [12-HETE] | weak agonists |  |  |  |  | 
6 | CCCCC/C=C\C[C@@H](O)/C=C/C=C/C=C\[C@@H](O)CCCC(=O)O [LTB4, 5(S), 12(R)-dihydroxy-6, 14-cis-8, 10-trans-eicosatetraenoic acid] |  |  | migrated in response to LTB4 | migrated in response to LTB4 | > 1,000 nM | 
